In brackets after ≈: the same amount, converted by molar mass. Where only a bound is given, the exact number is not on record here.

Holding throughout (type): functional
Assay [1] deals with Candida albicans. Nature of the assay: Antimicrobial activity against Candida albicans SC5314 after 24 hrs by serial dilution method. To be noted: SC5314, 24 h. The method in brief:
(§1)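 Broth serial dilution MIC in 96-well plates following NCCLS/CLSI methods. Compounds were dissolved in DMSO and serially diluted in growth medium, with incubation at 35 °C. […] C. parapsilosis 22019 served as the quality-control strain in each assay.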

For assay [2], the system named is Candida albicans. As to the kind of experiment: Antimicrobial activity against Candida albicans Y0109 after 24 hrs by serial dilution method. To be noted: Y0109, 24 h. The procedure, abridged:
as §1

The test system of another assay is Candida parapsilosis. As to the kind of experiment: Antimicrobial activity against Candida parapsilosis 22019 after 24 hrs by serial dilution method. To be noted: Lodderomyces parapsilosis, 22019, 24 h. The method in brief: as §1
The subject of the next assay is Cryptococcus neoformans. Nature of the assay: Antimicrobial activity against Cryptococcus neoformans 32609 after 72 hrs by serial dilution method. The conditions noted are these: Cryptococcus neoformans, 32609, 72 h. The procedure, abridged: as §1
In another assay the test system is Nakaseomyces glabratus. Nature of the assay: Antimicrobial activity against Candida glabrata 537 after 24 hrs by serial dilution method. To be noted: Nakaseomyces glabratus, 537, 24 h. The procedure, abridged:
as §1

In the next assay the test system is Aspergillus fumigatus. As to the kind of experiment: Antimicrobial activity against Aspergillus fumigatus 7544 after 48 hrs by serial dilution method. To be noted: Aspergillus fumigatus, 7544, 48 h. The method in brief: as §1

Turning to `C[C@@H](N1CCn2nc(-c3ccc(C(F)(F)F)cc3)nc2C1)[C@](O)(Cn1cncn1)c1ccc(F)cc1F`, the MIC – broadly, the smallest concentration in the dilution series that meets the test's criterion for growth inhibition – with Candida albicans [1] was found to be 0.25 µg/mL (≈ 0.481 µM); with Candida albicans [2] it was 0.5 µg/mL (≈ 0.963 µM); with Candida parapsilosis, 0.5 µg/mL (≈ 0.963 µM); with Cryptococcus neoformans, 1 µg/mL (≈ 1.93 µM); against Nakaseomyces glabratus, 0.125 µg/mL (≈ 0.241 µM); with Aspergillus fumigatus it was 16 µg/mL (≈ 30.8 µM).
Regarding `C[C@@H](N1CCn2nc(-c3ccc(F)cc3F)nc2C1)[C@](O)(Cn1cncn1)c1ccc(F)cc1F`, the MIC in the assay on Candida albicans [1] was 0.125 µg/mL (≈ 0.256 µM); in the assay with Candida albicans [2] it was 0.125 µg/mL (≈ 0.256 µM); against Candida parapsilosis, 0.25 µg/mL (≈ 0.513 µM); with Cryptococcus neoformans it was 0.5 µg/mL (≈ 1.03 µM); in the assay with Nakaseomyces glabratus, 0.5 µg/mL (≈ 1.03 µM); against Aspergillus fumigatus, over 64 µg/mL.
On to `CC(C)c1cccc(-c2nc3n(n2)CCN([C@H](C)[C@](O)(Cn2cncn2)c2ccc(F)cc2F)C3)c1`, for which the MIC against Candida albicans [1] stood at 0.25 µg/mL (≈ 0.507 µM); against Candida albicans [2], 4 µg/mL (≈ 8.1 µM); in the assay on Candida parapsilosis it was 4 µg/mL (≈ 8.1 µM); in the assay on Cryptococcus neoformans, 8 µg/mL (≈ 16.2 µM); against Nakaseomyces glabratus it was 4 µg/mL (≈ 8.1 µM); with Aspergillus fumigatus it was 16 µg/mL (≈ 32.4 µM).
`Cc1ccc(-c2nc3n(n2)CCN([C@H](C)[C@](O)(Cn2cncn2)c2ccc(F)cc2F)C3)cc1`: the MIC was determined as 0.0625 µg/mL (≈ 0.134 µM) in the assay with Candida albicans [1]; 0.125 µg/mL (≈ 0.269 µM) with Candida albicans [2]; 0.125 µg/mL (≈ 0.269 µM) with Candida parapsilosis; 0.125 µg/mL (≈ 0.269 µM) in the assay with Cryptococcus neoformans; 0.125 µg/mL (≈ 0.269 µM) with Nakaseomyces glabratus; 32 µg/mL (≈ 68.7 µM) against Aspergillus fumigatus.
As to `COc1ccc(-c2nc3n(n2)CCN([C@H](C)[C@](O)(Cn2cncn2)c2ccc(F)cc2F)C3)cc1`, the MIC is 0.0625 µg/mL (≈ 0.13 µM) in the assay on Candida albicans [1]; 0.125 µg/mL (≈ 0.26 µM) against Candida albicans [2]; 0.25 µg/mL (≈ 0.519 µM) in the assay on Candida parapsilosis; 0.125 µg/mL (≈ 0.26 µM) against Cryptococcus neoformans; 0.125 µg/mL (≈ 0.26 µM) against Nakaseomyces glabratus; 32 µg/mL (≈ 66.5 µM) with Aspergillus fumigatus.
`C[C@@H](N1CCn2nc(-c3cccc(F)c3)nc2C1)[C@](O)(Cn1cncn1)c1ccc(F)cc1F`: the MIC in the assay with Candida albicans [1] came out at 0.125 µg/mL (≈ 0.266 µM); in the assay on Candida albicans [2] it was 0.125 µg/mL (≈ 0.266 µM); with Candida parapsilosis, 0.5 µg/mL (≈ 1.07 µM); with Cryptococcus neoformans, 0.5 µg/mL (≈ 1.07 µM); with Nakaseomyces glabratus it was 0.25 µg/mL (≈ 0.533 µM); in the assay with Aspergillus fumigatus, 16 µg/mL (≈ 34.1 µM).
For `C[C@@H](N1CCn2nc(-c3cccc(C#N)c3)nc2C1)[C@](O)(Cn1cncn1)c1ccc(F)cc1F`, the MIC stood at 0.125 µg/mL (≈ 0.262 µM) against Candida albicans [1]; 0.125 µg/mL (≈ 0.262 µM) in the assay with Candida albicans [2]; 0.125 µg/mL (≈ 0.262 µM) against Candida parapsilosis; 0.5 µg/mL (≈ 1.05 µM) against Cryptococcus neoformans; 0.5 µg/mL (≈ 1.05 µM) in the assay with Nakaseomyces glabratus; 16 µg/mL (≈ 33.6 µM) in the assay with Aspergillus fumigatus.
For `COc1cccc(-c2nc3n(n2)CCN([C@H](C)[C@](O)(Cn2cncn2)c2ccc(F)cc2F)C3)c1`, the MIC in the assay on Candida albicans [1] was 0.0625 µg/mL (≈ 0.13 µM); in the assay with Candida albicans [2], 0.125 µg/mL (≈ 0.26 µM); against Candida parapsilosis it was 0.25 µg/mL (≈ 0.519 µM); with Cryptococcus neoformans, 0.25 µg/mL (≈ 0.519 µM); against Nakaseomyces glabratus, 0.125 µg/mL (≈ 0.26 µM); in the assay on Aspergillus fumigatus, 32 µg/mL (≈ 66.5 µM).
`CC(C)c1ccc(-c2nc3n(n2)CCN([C@H](C)[C@](O)(Cn2cncn2)c2ccc(F)cc2F)C3)cc1`: the MIC was found to be 0.5 µg/mL (≈ 1.01 µM) against Candida albicans [1]; 0.5 µg/mL (≈ 1.01 µM) with Candida albicans [2]; 1 µg/mL (≈ 2.03 µM) against Candida parapsilosis; 2 µg/mL (≈ 4.05 µM) against Cryptococcus neoformans; 1 µg/mL (≈ 2.03 µM) against Nakaseomyces glabratus; 16 µg/mL (≈ 32.4 µM) in the assay on Aspergillus fumigatus.
Regarding `C[C@@H](N1CCn2nc(-c3cccs3)nc2C1)[C@](O)(Cn1cncn1)c1ccc(F)cc1F`, the minimal inhibitory concentration (MIC) stood at 0.125 µg/mL (≈ 0.273 µM) against Candida albicans [1]; 0.125 µg/mL (≈ 0.273 µM) against Candida albicans [2]; 0.125 µg/mL (≈ 0.273 µM) against Candida parapsilosis; 0.125 µg/mL (≈ 0.273 µM) in the assay with Cryptococcus neoformans; 0.25 µg/mL (≈ 0.546 µM) against Nakaseomyces glabratus; 8 µg/mL (≈ 17.5 µM) against Aspergillus fumigatus.
Take `C[C@@H](N1CCn2nc(-c3ccco3)nc2C1)[C@](O)(Cn1cncn1)c1ccc(F)cc1F`: the MIC in the assay with Candida albicans [1] worked out at 0.125 µg/mL (≈ 0.283 µM); against Candida albicans [2] it was 0.125 µg/mL (≈ 0.283 µM); against Candida parapsilosis, 0.25 µg/mL (≈ 0.566 µM); with Cryptococcus neoformans, 0.25 µg/mL (≈ 0.566 µM); against Nakaseomyces glabratus, 0.25 µg/mL (≈ 0.566 µM); against Aspergillus fumigatus, 16 µg/mL (≈ 36.2 µM).
As for `C[C@@H](N1CCn2nc(-c3ccsc3)nc2C1)[C@](O)(Cn1cncn1)c1ccc(F)cc1F`, the MIC in the assay on Candida albicans [1] was found to be 0.125 µg/mL (≈ 0.273 µM); in the assay on Candida albicans [2], 0.125 µg/mL (≈ 0.273 µM); in the assay on Candida parapsilosis it was 0.125 µg/mL (≈ 0.273 µM); in the assay with Cryptococcus neoformans, 0.125 µg/mL (≈ 0.273 µM); against Nakaseomyces glabratus, 0.125 µg/mL (≈ 0.273 µM); in the assay with Aspergillus fumigatus, 16 µg/mL (≈ 35 µM).
As to `C[C@@H](N1CCn2nc(Br)nc2C1)[C@](O)(Cn1cncn1)c1ccc(F)cc1F`, the MIC in the assay on Candida albicans [1] worked out at 0.125 µg/mL (≈ 0.275 µM); with Candida albicans [2], 0.125 µg/mL (≈ 0.275 µM); against Candida parapsilosis it was 0.25 µg/mL (≈ 0.55 µM); against Cryptococcus neoformans it was 0.25 µg/mL (≈ 0.55 µM); in the assay on Nakaseomyces glabratus, 0.5 µg/mL (≈ 1.1 µM); in the assay with Aspergillus fumigatus, 16 µg/mL (≈ 35.2 µM).
Regarding `C[C@@H](N1CCn2nc(-c3ccncc3)nc2C1)[C@](O)(Cn1cncn1)c1ccc(F)cc1F`, the MIC in the assay on Candida albicans [1] came to 0.0625 µg/mL (≈ 0.138 µM); in the assay on Candida albicans [2], 0.0625 µg/mL (≈ 0.138 µM); in the assay with Candida parapsilosis it was 0.0312 µg/mL (≈ 0.0691 µM); in the assay on Cryptococcus neoformans, 0.125 µg/mL (≈ 0.276 µM); with Nakaseomyces glabratus, 0.125 µg/mL (≈ 0.276 µM); in the assay on Aspergillus fumigatus, 16 µg/mL (≈ 35.4 µM).
Turning to `C[C@@H](N1CCn2nc(-c3cncnc3)nc2C1)[C@](O)(Cn1cncn1)c1ccc(F)cc1F`, the MIC amounted to 0.0312 µg/mL (≈ 0.0689 µM) against Candida albicans [1]; 0.125 µg/mL (≈ 0.276 µM) against Candida albicans [2]; 0.0625 µg/mL (≈ 0.138 µM) with Candida parapsilosis; 0.0625 µg/mL (≈ 0.138 µM) against Cryptococcus neoformans; 0.0625 µg/mL (≈ 0.138 µM) against Nakaseomyces glabratus; 32 µg/mL (≈ 70.6 µM) against Aspergillus fumigatus.
